We go through 3 compounds from ChEMBL document CHEMBL4229554, “Design and Characterization of Novel Covalent Bromodomain and Extra-Terminal Domain (BET) Inhibitors Targeting a Methionine” (J Med Chem, 2018).

Molecules are shown by their SMILES. Calls of active or inactive are those of the source. The rule behind the calls is not given here.

The target of data set [1] is Histone acetyltransferase p300 (Homo sapiens) (UniProt Q09472). The experiment in a line: Binding affinity to P300 (unknown origin) assessed as change in melting temperature at 100 uM after 0.5 to 4 hrs by SYPRO orange protein staining-based thermal denaturation assay. The method in brief:
(§1)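 Thermal shift (PTS) screen of non-BET bromodomains. Each domain at 5 µM incubated with 100 µM covalent or control compound plus 5X SYPRO Orange in 50 mM NaCl/50 mM HEPES pH 7.4 for 30 min or 4 h. Change in Tm recorded, with a search for a high-Tm species.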

Data set [2] addresses T1, Bromodomain-containing protein 4 (Homo sapiens, UniProt O60885). Put plainly: Inhibition of N-terminal His-tagged BRD4 (BD2) (unknown origin) using biotinylated tetra-acetylated histone H4 peptide after 30 mins by alpha-screen assay. (In Alpha technology, singlet oxygen from a donor bead excites a nearby acceptor bead.)
Data set [3] deals with PH-interacting protein (Homo sapiens) (UniProt Q8WWQ0). The experiment in a line: Binding affinity to PHIP (unknown origin) assessed as change in melting temperature at 100 uM after 0.5 to 4 hrs by SYPRO orange protein staining-based thermal denaturation assay. The method in brief:
as §1

The target in data set [4] is T1, Bromodomain-containing protein 4. The experiment in a line: Inhibition of N-terminal His-tagged BRD4 (BD1/BD2) (unknown origin) using biotinylated tetra-acetylated histone H4 peptide after 30 mins by alpha-screen assay.
Data set [5] shares this target. The experiment in a line: Binding affinity to N-terminal His-tagged BRD4 (BD1) (unknown origin) assessed as change in melting temperature incubated for 4 hrs in presence of increasing concentrations of cysteine amino acids by SYPRO orange protein staining-based thermal denaturation assay. The method in brief: (§2)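 Preformed BRD4(BD1)–compound covalent complex incubated with excess free cysteine or methionine. Reversibility assessed by SYPRO Orange thermal denaturation, monitoring the complex's Tm.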

The target in another data set is T2, Peregrin (Homo sapiens) (UniProt P55201).
T2 sequence (whole entry): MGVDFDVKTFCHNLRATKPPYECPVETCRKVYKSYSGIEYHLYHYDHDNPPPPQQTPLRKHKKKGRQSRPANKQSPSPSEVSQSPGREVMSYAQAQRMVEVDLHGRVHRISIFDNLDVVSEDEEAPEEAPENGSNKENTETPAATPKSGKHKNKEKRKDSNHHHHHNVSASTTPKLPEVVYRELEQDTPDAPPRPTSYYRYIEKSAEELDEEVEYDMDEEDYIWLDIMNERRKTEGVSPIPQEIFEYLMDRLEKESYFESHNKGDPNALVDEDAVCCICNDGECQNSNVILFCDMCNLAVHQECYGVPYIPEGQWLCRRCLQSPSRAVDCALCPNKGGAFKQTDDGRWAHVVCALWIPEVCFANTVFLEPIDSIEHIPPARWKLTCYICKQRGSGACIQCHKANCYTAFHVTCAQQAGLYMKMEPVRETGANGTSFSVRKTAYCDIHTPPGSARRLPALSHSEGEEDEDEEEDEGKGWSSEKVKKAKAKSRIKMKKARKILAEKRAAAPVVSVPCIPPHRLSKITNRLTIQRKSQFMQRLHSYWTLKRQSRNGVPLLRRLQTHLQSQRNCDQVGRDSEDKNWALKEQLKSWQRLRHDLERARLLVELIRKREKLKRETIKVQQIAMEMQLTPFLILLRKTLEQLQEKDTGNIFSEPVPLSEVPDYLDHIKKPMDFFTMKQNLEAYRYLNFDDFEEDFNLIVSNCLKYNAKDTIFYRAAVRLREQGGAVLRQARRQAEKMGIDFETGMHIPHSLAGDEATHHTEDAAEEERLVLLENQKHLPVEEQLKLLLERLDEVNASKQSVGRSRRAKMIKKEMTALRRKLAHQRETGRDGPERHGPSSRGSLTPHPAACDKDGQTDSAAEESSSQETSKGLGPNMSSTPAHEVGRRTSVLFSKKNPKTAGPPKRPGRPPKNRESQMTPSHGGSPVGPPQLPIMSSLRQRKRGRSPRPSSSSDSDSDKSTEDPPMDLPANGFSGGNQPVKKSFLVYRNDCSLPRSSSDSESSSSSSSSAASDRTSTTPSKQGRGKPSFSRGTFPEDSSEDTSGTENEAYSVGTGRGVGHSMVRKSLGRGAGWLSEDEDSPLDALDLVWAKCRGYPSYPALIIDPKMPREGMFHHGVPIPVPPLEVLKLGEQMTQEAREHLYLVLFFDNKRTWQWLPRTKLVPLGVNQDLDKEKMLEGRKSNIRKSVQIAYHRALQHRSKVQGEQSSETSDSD
Put plainly: Binding affinity to BRPF1 (unknown origin) assessed as change in melting temperature at 100 uM after 0.5 to 4 hrs by SYPRO orange protein staining-based thermal denaturation assay. The essentials:
as §1

The target in data set [6] is CREB-binding protein (Homo sapiens) (UniProt Q92793). The experiment in a line: Binding affinity to CREBBP (unknown origin) assessed as change in melting temperature at 100 uM after 0.5 to 4 hrs by SYPRO orange protein staining-based thermal denaturation assay. The essentials: as §1
For data set [7], the target named is T1, Bromodomain-containing protein 4. The experiment in a line: Inhibition of N-terminal His-tagged BRD4 (BD1) (unknown origin) using biotinylated tetra-acetylated histone H4 peptide after 30 mins by alpha-screen assay.
Data set [8] has as its target SWI/SNF-related matrix-associated actin-dependent regulator of chromatin subfamily A member 4 (Homo sapiens) (UniProt P51532). Put plainly: Binding affinity to BRG1 (unknown origin) assessed as change in melting temperature at 100 uM after 0.5 to 4 hrs by SYPRO orange protein staining-based thermal denaturation assay. The essentials:
as §1

The target in data set [9] is T1, Bromodomain-containing protein 4. Put plainly: Binding affinity to N-terminal His-tagged BRD4 (BD1) (unknown origin) assessed as change in melting temperature at 100 uM after 0.5 hrs by SYPRO orange protein staining-based thermal denaturation assay. The essentials: (§3)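 N-terminally His-tagged recombinant BRD4(BD1), 5 µM, incubated with 100 µM compound and 5X SYPRO Orange in 50 mM NaCl/50 mM HEPES pH 7.4 for 30 min or 4 h. Protein thermal shift melt gives ΔTm; more than one transition may be resolved.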

Data set [10] addresses Transcription initiation factor TFIID subunit 1 (Homo sapiens) (UniProt P21675). The experiment in a line: Binding affinity to TAF1(2) (unknown origin) assessed as change in melting temperature at 100 uM after 0.5 to 4 hrs by SYPRO orange protein staining-based thermal denaturation assay. The method in brief: as §1
Data set [11] addresses T1, Bromodomain-containing protein 4. Put plainly: Binding affinity to N-terminal His-tagged BRD4 (BD1) (unknown origin) assessed as change in melting temperature incubated for 4 hrs in presence of increasing concentrations of methionine by SYPRO orange protein staining-based thermal denaturation assay. The essentials: as §2
Data set [12] relates to MV4-11. Put plainly: Induction of apoptosis in human MV4-11 cells assessed as late apoptotic cells after 72 hrs by FITC annexin V-staining based flow cytometry (reference value: 1.53%). Type of data set: functional. Background: A flow cytometer gives signals particle by particle.
Data set [13] concerns MV4-11. The experiment in a line: Induction of apoptosis in human MV4-11 cells assessed as viable cells after 72 hrs by FITC annexin V-staining based flow cytometry (reference value: 96.4%). Type of data set: functional.
The target of data set [14] is T1, Bromodomain-containing protein 4. The experiment in a line: Ratio of IC50 for inhibition of N-terminal His-tagged BRD4 (BD1) (unknown origin) using biotinylated tetra-acetylated histone H4 peptide after 4 hrs by alpha-screen assay to IC50 for inhibition of N-terminal His-tagged BRD4(BD1) (unknown origin) using biotinylated tetra-acetylated histone H4 peptide after 5 mins by alpha-screen assay. The essentials: (§4)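 AlphaScreen: N-terminally His-tagged BRD4(BD1) (20–200 nM) with biotinylated tetra-acetylated H4 peptide (3–75 nM) in 50 mM HEPES, 100 mM NaCl, 0.1% BSA, pH 7.4, under green light. Nickel-chelate acceptor and streptavidin donor beads at 2 µg/mL final, serially diluted compounds added. Luminescence read at 570 nm.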

The target is the same in data set [15]. The experiment in a line: Binding affinity to N-terminal His-tagged BRD4 (BD1) (unknown origin) assessed as change in melting temperature at 100 uM after 4 hrs by SYPRO orange protein staining-based thermal denaturation assay. The method in brief:
as §3

For data set [16], the system named is MV4-11. Put plainly: Antiproliferative activity against human MV4-11 cells preincubated for 24 hrs by followed by compound washout measured after 48 hrs post compound washout by cell-titer 96 aqueous one solution reagent-based assay. Type of data set: functional. The essentials:
(§5)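 Washout format: MV4-11 plated at 25,000 cells/well with two-fold dilutions, triplicate wells. Cells treated 24 h, compound removed and cells washed twice with conditioned media. Growth continued 48 h in compound-free media. Read with CellTiter 96 AQueous One reagent, absorbance 490 nm, expressed as % of DMSO control.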

Data set [17] has as its system MV4-11. Put plainly: Induction of apoptosis in human MV4-11 cells assessed as early apoptotic cells after 72 hrs by FITC annexin V-staining based flow cytometry (reference value: 1.87%). Type of data set: functional.
A further data set has as its system PBMC. The experiment in a line: Cytotoxicity against human PBMC assessed as reduction in cell viability after 24 hrs by cell-titer 96 aqueous one solution reagent-based assay.
The target in data set [18] is T1, Bromodomain-containing protein 4. The experiment in a line: Inhibition of N-terminal His-tagged BRD4 (BD1) (unknown origin) using biotinylated tetra-acetylated histone H4 peptide after 4 hrs by alpha-screen assay. The method in brief:
as §4

For data set [19], the system named is MV4-11. Put plainly: Induction of apoptosis in human MV4-11 cells assessed as necrotic cells after 72 hrs by FITC annexin V-staining based flow cytometry (reference value: 0.21%). Type of data set: functional.
Data set [20] deals with T1, Bromodomain-containing protein 4. The experiment in a line: Inhibition of N-terminal His-tagged BRD4 (BD1) (unknown origin) using biotinylated tetra-acetylated histone H4 peptide after 5 mins by alpha-screen assay. The method in brief: as §4
The target is the same in data set [21]. The experiment in a line: Inhibition of N-terminal His-tagged BRD4 (BD1) (unknown origin) using biotinylated tetra-acetylated histone H4 peptide after 1 hr by alpha-screen assay. The method in brief:
as §4

The test system of data set [22] is MV4-11. The experiment in a line: Antiproliferative activity against human MV4-11 cells incubated for 24 hrs followed by compound removal and further incubation for 48 hrs by cell-titer 96 aqueous one solution reagent-based assay. Type of data set: functional. The essentials: as §5

Transcription initiation factor TFIID subunit 1 (Homo sapiens), sequence (P21675 whole entry): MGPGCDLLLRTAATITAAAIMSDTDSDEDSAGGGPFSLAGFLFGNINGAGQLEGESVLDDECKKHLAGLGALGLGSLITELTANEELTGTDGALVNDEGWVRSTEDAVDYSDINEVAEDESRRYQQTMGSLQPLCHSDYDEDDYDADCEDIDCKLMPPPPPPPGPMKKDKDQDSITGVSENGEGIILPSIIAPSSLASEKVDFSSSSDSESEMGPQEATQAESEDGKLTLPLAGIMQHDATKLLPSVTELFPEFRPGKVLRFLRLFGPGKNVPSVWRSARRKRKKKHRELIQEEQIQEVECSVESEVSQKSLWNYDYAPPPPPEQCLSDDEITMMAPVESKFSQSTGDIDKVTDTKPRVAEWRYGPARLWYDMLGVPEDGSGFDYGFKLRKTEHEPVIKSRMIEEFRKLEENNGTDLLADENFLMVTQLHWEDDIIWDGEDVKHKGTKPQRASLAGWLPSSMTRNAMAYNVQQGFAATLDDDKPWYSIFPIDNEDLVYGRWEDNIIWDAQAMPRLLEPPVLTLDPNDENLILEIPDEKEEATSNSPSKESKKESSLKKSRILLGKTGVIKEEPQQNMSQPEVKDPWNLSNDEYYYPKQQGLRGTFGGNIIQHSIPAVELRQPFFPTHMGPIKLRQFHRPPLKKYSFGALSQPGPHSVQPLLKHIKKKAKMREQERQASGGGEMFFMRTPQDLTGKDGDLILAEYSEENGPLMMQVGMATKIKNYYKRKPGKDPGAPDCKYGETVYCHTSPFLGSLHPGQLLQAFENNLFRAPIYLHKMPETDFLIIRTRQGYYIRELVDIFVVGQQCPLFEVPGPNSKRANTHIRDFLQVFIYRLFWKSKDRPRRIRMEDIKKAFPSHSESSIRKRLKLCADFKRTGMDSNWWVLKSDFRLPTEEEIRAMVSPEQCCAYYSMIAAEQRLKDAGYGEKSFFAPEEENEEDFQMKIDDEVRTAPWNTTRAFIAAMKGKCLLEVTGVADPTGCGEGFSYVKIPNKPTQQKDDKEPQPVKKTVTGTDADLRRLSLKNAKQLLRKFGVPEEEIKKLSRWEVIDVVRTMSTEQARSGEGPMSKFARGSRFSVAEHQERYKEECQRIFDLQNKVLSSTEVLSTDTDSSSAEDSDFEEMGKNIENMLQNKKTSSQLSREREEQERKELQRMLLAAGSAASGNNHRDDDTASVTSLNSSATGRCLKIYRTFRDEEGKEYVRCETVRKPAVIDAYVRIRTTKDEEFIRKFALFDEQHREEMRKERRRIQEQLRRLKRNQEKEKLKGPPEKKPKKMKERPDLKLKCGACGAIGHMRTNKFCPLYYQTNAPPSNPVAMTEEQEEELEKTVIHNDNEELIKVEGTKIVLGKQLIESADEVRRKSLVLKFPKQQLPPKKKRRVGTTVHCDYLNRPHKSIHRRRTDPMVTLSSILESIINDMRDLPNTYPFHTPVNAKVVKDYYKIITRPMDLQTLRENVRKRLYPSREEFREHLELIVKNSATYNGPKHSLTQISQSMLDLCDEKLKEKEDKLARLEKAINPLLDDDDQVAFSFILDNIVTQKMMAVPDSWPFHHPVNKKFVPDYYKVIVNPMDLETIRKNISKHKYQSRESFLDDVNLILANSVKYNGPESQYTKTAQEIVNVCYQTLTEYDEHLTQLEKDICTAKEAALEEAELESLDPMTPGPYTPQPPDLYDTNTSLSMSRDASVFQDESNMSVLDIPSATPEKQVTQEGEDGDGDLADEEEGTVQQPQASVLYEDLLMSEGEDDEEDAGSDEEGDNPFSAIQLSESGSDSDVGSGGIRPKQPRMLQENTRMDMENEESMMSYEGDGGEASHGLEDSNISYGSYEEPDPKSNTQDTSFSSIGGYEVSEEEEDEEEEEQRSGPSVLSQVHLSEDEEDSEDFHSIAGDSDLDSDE
CREB-binding protein (Homo sapiens), sequence (Q92793 2-2442 limits assumed): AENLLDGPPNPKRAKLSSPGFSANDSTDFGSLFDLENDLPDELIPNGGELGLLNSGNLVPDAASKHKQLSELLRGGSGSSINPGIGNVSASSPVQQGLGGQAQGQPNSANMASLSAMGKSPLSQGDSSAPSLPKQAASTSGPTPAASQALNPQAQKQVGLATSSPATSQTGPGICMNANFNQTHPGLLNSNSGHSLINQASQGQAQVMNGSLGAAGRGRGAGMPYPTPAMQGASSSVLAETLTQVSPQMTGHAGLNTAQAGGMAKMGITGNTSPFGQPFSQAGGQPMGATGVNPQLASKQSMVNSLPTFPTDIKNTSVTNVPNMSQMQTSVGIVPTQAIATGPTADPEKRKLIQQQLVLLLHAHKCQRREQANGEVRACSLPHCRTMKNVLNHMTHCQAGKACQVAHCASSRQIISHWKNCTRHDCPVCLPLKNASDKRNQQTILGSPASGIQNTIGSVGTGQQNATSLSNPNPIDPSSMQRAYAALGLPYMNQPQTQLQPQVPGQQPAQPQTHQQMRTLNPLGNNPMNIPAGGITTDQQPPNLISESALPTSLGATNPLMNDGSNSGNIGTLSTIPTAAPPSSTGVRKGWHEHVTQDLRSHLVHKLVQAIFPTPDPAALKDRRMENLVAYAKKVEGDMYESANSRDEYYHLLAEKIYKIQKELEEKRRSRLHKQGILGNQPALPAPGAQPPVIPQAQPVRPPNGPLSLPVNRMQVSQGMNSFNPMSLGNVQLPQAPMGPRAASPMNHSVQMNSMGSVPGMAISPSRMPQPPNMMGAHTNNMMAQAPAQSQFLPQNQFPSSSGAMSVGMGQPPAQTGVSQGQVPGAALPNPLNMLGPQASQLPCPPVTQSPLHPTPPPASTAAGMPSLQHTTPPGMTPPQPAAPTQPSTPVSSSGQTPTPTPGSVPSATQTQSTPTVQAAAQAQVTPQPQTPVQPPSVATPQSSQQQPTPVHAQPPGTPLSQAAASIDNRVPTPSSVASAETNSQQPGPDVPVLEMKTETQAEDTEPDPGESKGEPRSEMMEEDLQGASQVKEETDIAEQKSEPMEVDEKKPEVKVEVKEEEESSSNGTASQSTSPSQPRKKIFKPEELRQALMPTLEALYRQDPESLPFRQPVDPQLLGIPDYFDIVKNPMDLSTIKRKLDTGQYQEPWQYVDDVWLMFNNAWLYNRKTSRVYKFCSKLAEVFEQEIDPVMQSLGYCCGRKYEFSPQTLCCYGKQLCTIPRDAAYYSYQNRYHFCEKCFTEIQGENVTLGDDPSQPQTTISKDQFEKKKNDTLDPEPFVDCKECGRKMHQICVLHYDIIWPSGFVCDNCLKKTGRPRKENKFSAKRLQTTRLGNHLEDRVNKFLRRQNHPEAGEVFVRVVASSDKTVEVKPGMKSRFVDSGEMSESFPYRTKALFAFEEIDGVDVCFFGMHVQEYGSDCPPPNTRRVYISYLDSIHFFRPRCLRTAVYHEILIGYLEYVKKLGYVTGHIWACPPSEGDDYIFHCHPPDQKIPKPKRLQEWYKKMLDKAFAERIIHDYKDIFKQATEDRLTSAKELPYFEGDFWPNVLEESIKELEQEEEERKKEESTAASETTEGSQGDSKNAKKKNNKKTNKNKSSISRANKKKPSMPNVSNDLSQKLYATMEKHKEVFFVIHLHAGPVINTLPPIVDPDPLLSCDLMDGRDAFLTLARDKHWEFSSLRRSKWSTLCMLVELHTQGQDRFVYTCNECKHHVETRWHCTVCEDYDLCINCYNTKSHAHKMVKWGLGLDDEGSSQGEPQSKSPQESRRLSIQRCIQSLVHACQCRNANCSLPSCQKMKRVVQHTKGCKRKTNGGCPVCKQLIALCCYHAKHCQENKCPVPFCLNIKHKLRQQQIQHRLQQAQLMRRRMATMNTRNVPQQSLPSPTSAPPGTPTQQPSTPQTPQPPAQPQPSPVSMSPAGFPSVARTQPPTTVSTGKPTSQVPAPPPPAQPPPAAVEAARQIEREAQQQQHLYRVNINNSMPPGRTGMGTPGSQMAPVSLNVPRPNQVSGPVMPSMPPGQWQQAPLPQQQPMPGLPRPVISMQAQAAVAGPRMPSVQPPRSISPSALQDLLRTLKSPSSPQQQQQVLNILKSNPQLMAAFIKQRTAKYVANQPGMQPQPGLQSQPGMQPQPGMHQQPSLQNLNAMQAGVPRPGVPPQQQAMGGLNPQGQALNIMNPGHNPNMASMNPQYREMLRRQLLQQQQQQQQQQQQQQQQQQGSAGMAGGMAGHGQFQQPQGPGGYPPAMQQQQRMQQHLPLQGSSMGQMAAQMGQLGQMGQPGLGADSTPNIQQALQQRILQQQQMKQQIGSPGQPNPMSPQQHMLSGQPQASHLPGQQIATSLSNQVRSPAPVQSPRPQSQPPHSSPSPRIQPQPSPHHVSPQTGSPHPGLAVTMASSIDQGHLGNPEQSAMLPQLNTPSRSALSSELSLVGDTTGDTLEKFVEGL

In the case of `Cc1noc(C)c1-c1ccc(=O)n(Cc2ccccc2)c1`, the result (in [1]; in data set [3]; on Peregrin (Homo sapiens); in data set [6]; in [8]; in data set [10]) was inactive. Besides, the 50% inhibitory concentration (IC50) – broadly, the midpoint of a concentration-inhibition curve – in data set [2] was determined as 80 nM; in data set [4], 280 nM; in data set [7], 230 nM. Further, the outcome in data set [5] and in [11] was Active. For the same compound, in [9], the ΔTm – broadly, the change in melting temperature against a reference sample – worked out at 5 °C.

For `Cc1noc(C)c1-c1cc(N)c2ncn(Cc3ccc(C4CO4)cc3)c2c1` (configuration not stated), the Activity with MV4-11 [12] was 19.6%; with MV4-11 [13], 12.5%; with MV4-11 [17], 65.9%; in the data set on PBMC, “Non-Toxic”; with MV4-11 [19], 2.05%. Besides, the Ratio IC50 in [14] stood at 18. Besides, the result (in data set [15]; in the data set on MV4-11 [16]; in data set [9]; with MV4-11 [22]) was Active. The IC50 in data set [2] stood at 50 nM; in data set [4], 60 nM; in [18] it was 15 nM; in data set [20], 274 nM; in [7], 50 nM; in data set [21], 75 nM.

Turning to `Cc1noc(C)c1-c1cc(N)c2ncn(Cc3ccccc3)c2c1`, the Activity in the data set with MV4-11 [12] is on record as 24.2%; in the data set on MV4-11 [13] it was 17.6%; with MV4-11 [17], 45%; with PBMC, “Non-Toxic”; in the data set on MV4-11 [19] it was 13.3%. Also, in data set [14], the Ratio IC50 was 1. Also, the outcome in data set [15] and in data set [9] was Active. Moreover, the IC50 turned out to be 10 nM in [2]; 50 nM in data set [4]; 19 nM in [18]; 17 nM in data set [20]; 20 nM in [7]; 8 nM in [21].
